From PubChem BioAssay AID1793 (Vanderbilt High Throughput Screening Facility, 2009)

Experiments:
Assay in all cases: off-target binding across receptor and channel panel, profiling panel, selectivity assay for Cl- transport modulator project, biochemical, MDS panel, antagonist ancillary profile (AID 1793)
[1] = molecular target: Beta-2 adrenergic receptor (Homo sapiens) (UniProt P07550); conditions: MDS Pharma radioligand binding panel, % inhibition; measured here: Adrenergic b2 human; at 10 µM; stronger effect = higher value
Outline: (§1)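 Assay system – GPCR, ion channel, transporter off-target panel · Doses – lead compound at one single concentration, 10 µM · Read-out basis – Ancillary (off-target) activity of the lead compound per target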

[2] = molecular target: Adenosine receptor A2a (Homo sapiens) (UniProt P29274); conditions: MDS Pharma radioligand binding panel, % inhibition; measured here: Adenosine A2 human; at 10 µM; stronger effect = higher value
Outline: as §1

[3] = molecular target: Androgen receptor (Rattus norvegicus) (UniProt P15207); conditions: MDS Pharma radioligand binding panel, % inhibition; measured here: Androgen receptor rat; at 10 µM; stronger effect = higher value
Outline: as §1

[4] = molecular target: Alpha-1A adrenergic receptor (Rattus norvegicus) (UniProt P43140); conditions: MDS Pharma radioligand binding panel, % inhibition; measured here: Adrenergic a1A rat; at 10 µM; stronger effect = higher value
Outline: as §1

[5] = molecular target: Alpha-2A adrenergic receptor (Homo sapiens) (UniProt P08913); conditions: MDS Pharma radioligand binding panel, % inhibition; measured here: Adrenergic a2A human; at 10 µM; stronger effect = higher value
Outline: as §1

[6] = molecular target: Adenosine receptor A1 (Homo sapiens) (UniProt P30542); conditions: MDS Pharma radioligand binding panel, % inhibition; at 10 µM; stronger effect = higher value
Outline: as §1

[7] = molecular target: Alpha-1B adrenergic receptor (Rattus norvegicus) (UniProt P15823); conditions: MDS Pharma radioligand binding panel, % inhibition; measured here: Adrenergic a1B rat; at 10 µM; stronger effect = higher value
Outline: as §1

[8] = molecular target: B1 bradykinin receptor (Homo sapiens) (UniProt P46663); conditions: MDS Pharma radioligand binding panel, % inhibition; measured here: Bradykinin B1 human; at 10 µM; stronger effect = higher value
Outline: as §1

[9] = molecular target: Alpha-1D adrenergic receptor (Homo sapiens) (UniProt P25100); conditions: MDS Pharma radioligand binding panel, % inhibition; measured here: Adrenergic a1D human; at 10 µM; stronger effect = higher value
Outline: as §1

[10] = molecular target: Beta-1 adrenergic receptor (Homo sapiens) (UniProt P08588); conditions: MDS Pharma radioligand binding panel, % inhibition; measured here: Adrenergic b1 human; at 10 µM; stronger effect = higher value
Outline: as §1

[11] = molecular target: Voltage-dependent L-type calcium channel subunit alpha-1C (Rattus norvegicus) (UniProt P22002); conditions: MDS Pharma radioligand binding panel, % inhibition; measured here: L-type Ca channel BTZ rat; at 10 µM; stronger effect = higher value
Outline: as §1

[12] = molecular target: B2 bradykinin receptor (Homo sapiens) (UniProt P30411); conditions: MDS Pharma radioligand binding panel, % inhibition; measured here: Bradykinin B2 human; at 10 µM; stronger effect = higher value
Outline: as §1

[13] = molecular target: Adenosine receptor A3 (Homo sapiens) (UniProt P0DMS8); conditions: MDS Pharma radioligand binding panel, % inhibition; measured here: Adenosine A3 human; at 10 µM; stronger effect = higher value
Outline: as §1

Beta-1 adrenergic receptor (Homo sapiens), sequence (P08588 whole entry, looked up): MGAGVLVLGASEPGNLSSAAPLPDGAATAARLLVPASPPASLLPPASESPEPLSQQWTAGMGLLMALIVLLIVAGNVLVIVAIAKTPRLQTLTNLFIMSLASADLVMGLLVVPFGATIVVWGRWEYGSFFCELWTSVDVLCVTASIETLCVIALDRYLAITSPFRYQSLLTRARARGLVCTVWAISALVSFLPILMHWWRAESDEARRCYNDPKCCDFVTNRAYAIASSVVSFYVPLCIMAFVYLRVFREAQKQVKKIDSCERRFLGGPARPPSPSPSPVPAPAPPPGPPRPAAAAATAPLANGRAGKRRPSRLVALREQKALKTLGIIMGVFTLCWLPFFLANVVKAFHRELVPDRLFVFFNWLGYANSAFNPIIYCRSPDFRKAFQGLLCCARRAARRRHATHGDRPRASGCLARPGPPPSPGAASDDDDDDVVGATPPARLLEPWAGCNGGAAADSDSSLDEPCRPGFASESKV
Adenosine receptor A1 (Homo sapiens), sequence (P30542 whole entry, looked up): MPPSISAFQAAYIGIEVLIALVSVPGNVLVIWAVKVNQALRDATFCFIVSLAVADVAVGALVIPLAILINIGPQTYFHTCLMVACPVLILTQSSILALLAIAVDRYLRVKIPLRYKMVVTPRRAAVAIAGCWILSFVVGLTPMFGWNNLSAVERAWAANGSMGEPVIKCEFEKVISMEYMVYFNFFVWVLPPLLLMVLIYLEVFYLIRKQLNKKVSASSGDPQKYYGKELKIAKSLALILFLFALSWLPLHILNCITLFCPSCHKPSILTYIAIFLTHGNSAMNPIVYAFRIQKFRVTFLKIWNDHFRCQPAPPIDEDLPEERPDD
Alpha-2A adrenergic receptor (Homo sapiens), sequence (P08913 whole entry, looked up): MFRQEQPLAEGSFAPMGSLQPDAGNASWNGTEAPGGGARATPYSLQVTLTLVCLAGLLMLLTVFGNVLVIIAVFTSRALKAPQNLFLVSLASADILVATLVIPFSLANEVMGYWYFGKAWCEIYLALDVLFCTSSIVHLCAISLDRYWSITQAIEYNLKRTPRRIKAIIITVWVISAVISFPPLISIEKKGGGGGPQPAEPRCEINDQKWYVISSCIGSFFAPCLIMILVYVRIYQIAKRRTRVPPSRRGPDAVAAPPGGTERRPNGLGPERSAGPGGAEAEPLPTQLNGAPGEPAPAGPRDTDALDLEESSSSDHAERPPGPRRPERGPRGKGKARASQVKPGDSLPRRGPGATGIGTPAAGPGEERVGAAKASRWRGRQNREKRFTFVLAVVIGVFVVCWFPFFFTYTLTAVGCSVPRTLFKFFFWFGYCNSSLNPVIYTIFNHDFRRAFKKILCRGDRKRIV
Adenosine receptor A3 (Homo sapiens), sequence (P0DMS8 whole entry, looked up): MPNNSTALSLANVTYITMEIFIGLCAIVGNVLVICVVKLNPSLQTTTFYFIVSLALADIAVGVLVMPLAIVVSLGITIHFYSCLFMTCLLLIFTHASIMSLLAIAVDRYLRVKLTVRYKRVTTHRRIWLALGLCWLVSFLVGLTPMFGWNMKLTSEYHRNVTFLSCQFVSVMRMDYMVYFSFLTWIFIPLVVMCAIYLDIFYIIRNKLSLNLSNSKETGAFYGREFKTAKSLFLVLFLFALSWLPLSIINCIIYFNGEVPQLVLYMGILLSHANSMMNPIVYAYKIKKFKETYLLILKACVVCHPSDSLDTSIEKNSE
B2 bradykinin receptor (Homo sapiens), sequence (P30411 whole entry, looked up): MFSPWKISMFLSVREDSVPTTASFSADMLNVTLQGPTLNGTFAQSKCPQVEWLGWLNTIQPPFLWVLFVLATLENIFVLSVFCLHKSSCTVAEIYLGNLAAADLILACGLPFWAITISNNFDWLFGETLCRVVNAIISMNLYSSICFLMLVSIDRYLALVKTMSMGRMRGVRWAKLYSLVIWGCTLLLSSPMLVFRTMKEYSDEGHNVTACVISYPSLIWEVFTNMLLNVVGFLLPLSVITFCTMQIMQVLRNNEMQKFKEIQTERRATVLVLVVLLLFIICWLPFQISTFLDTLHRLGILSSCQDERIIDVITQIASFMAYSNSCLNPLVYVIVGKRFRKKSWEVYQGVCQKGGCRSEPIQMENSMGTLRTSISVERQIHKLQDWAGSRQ
Beta-2 adrenergic receptor (Homo sapiens), sequence (P07550 whole entry, looked up): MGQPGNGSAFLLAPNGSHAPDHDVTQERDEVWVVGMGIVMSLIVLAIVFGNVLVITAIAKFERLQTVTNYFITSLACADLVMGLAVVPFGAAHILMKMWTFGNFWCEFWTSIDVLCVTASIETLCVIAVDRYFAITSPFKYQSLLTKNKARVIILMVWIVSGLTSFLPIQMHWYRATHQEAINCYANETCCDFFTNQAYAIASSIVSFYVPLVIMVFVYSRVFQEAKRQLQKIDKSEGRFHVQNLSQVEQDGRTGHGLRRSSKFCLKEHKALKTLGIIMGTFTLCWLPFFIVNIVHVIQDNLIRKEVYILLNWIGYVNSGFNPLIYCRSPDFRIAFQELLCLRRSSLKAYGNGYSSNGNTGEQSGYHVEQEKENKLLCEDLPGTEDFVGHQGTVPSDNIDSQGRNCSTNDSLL
Voltage-dependent L-type calcium channel subunit alpha-1C (Rattus norvegicus), sequence (P22002 whole entry, looked up): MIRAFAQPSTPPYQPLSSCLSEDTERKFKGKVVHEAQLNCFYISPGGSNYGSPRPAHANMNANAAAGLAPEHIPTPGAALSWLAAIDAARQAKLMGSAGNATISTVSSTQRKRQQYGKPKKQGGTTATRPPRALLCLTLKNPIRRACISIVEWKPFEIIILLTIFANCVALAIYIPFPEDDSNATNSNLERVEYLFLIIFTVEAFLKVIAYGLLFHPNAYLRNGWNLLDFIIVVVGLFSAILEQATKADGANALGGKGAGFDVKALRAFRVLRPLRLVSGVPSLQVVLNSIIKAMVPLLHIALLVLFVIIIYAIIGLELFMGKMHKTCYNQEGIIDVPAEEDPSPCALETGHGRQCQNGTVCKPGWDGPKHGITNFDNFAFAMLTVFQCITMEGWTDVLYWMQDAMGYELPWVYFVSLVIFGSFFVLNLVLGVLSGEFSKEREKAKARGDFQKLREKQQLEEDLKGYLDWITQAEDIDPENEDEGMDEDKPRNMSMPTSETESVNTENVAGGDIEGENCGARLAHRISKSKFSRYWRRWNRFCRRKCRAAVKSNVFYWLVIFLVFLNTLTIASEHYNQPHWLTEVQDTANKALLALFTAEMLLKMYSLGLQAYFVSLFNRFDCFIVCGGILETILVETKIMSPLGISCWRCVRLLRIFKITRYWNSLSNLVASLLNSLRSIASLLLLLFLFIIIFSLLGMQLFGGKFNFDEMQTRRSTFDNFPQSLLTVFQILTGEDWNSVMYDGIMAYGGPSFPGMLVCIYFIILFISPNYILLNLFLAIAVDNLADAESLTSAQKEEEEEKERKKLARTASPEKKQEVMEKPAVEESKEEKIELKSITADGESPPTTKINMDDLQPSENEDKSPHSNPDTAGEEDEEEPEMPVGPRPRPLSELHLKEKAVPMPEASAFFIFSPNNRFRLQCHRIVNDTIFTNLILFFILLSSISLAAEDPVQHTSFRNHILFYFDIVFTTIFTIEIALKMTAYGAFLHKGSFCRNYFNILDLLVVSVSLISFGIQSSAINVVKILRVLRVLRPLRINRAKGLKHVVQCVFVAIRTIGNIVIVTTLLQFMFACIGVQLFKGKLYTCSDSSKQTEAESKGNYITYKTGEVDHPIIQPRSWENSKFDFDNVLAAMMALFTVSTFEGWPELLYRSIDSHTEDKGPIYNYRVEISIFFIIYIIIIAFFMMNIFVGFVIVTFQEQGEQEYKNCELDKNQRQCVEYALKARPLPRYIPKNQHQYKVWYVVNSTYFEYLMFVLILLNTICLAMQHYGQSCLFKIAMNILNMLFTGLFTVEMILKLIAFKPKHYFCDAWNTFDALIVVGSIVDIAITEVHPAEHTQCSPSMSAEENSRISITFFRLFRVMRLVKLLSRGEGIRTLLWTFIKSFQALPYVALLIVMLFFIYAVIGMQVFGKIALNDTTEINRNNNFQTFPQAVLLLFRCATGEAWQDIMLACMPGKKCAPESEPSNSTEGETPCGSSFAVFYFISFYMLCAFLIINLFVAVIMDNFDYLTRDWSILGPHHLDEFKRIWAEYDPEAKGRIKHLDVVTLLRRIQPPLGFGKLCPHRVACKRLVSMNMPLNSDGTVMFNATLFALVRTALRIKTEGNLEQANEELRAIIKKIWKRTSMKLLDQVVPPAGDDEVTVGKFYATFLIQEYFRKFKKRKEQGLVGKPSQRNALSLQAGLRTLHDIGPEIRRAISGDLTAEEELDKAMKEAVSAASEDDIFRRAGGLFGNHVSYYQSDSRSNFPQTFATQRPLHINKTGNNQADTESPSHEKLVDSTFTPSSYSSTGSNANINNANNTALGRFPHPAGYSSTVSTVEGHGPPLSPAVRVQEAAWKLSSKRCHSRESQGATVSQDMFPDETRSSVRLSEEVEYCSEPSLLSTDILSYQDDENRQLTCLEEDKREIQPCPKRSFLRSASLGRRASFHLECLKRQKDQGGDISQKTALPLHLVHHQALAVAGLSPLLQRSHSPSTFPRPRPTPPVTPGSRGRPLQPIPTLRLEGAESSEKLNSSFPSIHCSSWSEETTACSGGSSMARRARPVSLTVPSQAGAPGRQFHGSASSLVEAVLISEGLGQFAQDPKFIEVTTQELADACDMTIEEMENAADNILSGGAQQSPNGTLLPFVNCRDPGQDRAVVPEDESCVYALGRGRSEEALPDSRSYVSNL
Adenosine receptor A2a (Homo sapiens), sequence (P29274 whole entry, looked up): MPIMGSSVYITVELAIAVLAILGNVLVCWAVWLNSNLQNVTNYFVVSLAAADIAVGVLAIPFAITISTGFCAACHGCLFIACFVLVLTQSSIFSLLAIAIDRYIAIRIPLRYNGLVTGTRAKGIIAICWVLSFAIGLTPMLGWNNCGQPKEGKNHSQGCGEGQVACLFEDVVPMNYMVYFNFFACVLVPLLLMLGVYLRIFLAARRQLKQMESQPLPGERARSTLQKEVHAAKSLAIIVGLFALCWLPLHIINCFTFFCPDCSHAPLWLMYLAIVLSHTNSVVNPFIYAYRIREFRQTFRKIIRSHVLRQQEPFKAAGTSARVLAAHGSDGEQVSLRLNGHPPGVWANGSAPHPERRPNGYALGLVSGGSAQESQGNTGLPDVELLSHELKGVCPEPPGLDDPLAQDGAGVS

## Cc1csc(N(C)C(=O)CSc2ccc(-c3ccccc3)nn2)n1
[1]
  inhibition: 9%
[2]
  inhibition: 38%
[3]
  inhibition: 4%
[4]
  inhibition: 33%
[5]
  inhibition: -7%
[6]
  inhibition: 31%
[7]
  inhibition: 3%
[8]
  inhibition: 6%
[9]
  inhibition: 16%
[10]
  inhibition: 10%
[11]
  inhibition: 10%
[12]
  inhibition: 2%
[13]
  inhibition: 38%
